Assay outcomes from PubChem BioAssay.
Only some compounds are listed: those with a hit (about 1.1% of all), similar ones and a draw of the others.
Yeast growth tox: Inhibits yeast growth, turbidity readout; growth inhibition, % at 25 µM (by protocol); S. cerevisiae wild-type growth, A595 turbidity, 16 h; AID 685; 0.3% of 30,000 active;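 active = mutant and wild-type yeast strains alike exhibit over 30% growth inhibition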
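Test system: Wild-type and eIF2Bepsilon-R284H mutant S. cerevisiae, screened separately | Dosing: Single 25 µM compound dose in 0.2% DMSO | Schedule: 16 h compound exposure during growth at 30 °C | Detection: A595 turbidity | Evaluation: Growth inhibition (%) versus cell controls and blanks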
eIF2B yeast act: modulators of yeast eIF2B activity; inhibition, % at 25 µM (by protocol); 0.91% of 27,000 active; S. cerevisiae eIF2B-epsilon R284H, GCN4-lacZ luminescence;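 active = mutant luminescence inhibited past about 50% while wild type luminescence and mutant growth stay under set limits, limit read from the data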
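Material: yeast eIF2B-epsilon R284H mutant carrying GCN4–beta-galactosidase fusion. Medium: YPD yeast growth medium. Incubation: 16 h growth with compound at 30 °C, 90 min Beta-Glo step. Signal: Beta-Glo luminescence plus absorbance at 595 nm. Evaluation: % inhibition of reporter signal and growth versus controls. Doses: 25 µM single dose.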
Large screens that a line does not name were inactive.

CCOc1ccc(N=C2SCCCN2C)cc1	none
CN(C)C(=O)Oc1ccc(OC(=O)c2ccccc2)cc1	eIF2B yeast act 51
CCN(c1ccc(C(O)(C(=O)OC)C(F)(F)F)cc1)S(=O)(=O)c1ccc(C)cc1 (stereo not drawn)	none (no result: eIF2B yeast act)
c1ccc2c(c1)CNc1ccccc1O2	eIF2B yeast act 57
Cc1ccc2c(c1)CNc1ccccc1O2	none
O=C(Cn1cnc2sc3c(c2c1=O)CCCC3)NCCCC(=O)N1CCC2(CC1)OCCO2	none (no result: eIF2B yeast act)
CN(C)Cc1ccccc1OC(=O)N(C)C	none
O=C(COc1ccc(Cl)cc1Cl)N1CCN(C/C=C/c2ccccc2)CC1	Yeast growth tox 44
CN1CCN(C(=O)COc2ccc(S(=O)(=O)NCc3ccccc3)cc2Cl)CC1	none (no result: eIF2B yeast act)
